According to ChEMBL document CHEMBL1275434, “In vitro evaluation of CBR-2092, a novel rifamycin-quinolone hybrid antibiotic: studies of the mode of action in Staphylococcus aureus” (Antimicrob Agents Chemother, 2008):
Values after ≈ are worked out from the molar mass of the structure shown.

Columns and labels:
Staphylococcus aureus [1] = test: Activity at Staphylococcus aureus wild-type DNA topoisomerase 4 subunit ParC
In short: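 Recombinant S. aureus topoisomerase IV (wild-type ParC with ParE; specific activity 25 to 30 U per μg). Stopped with SDS/proteinase K. Linear DNA quantified on gel; CC50 is the mean of two or more assays.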

Staphylococcus aureus [2] = test: Activity at Staphylococcus aureus DNA topoisomerase 4 subunit ParC S80F mutant
Staphylococcus aureus [3] = test: Activity at Staphylococcus aureus wild-type GyrA
In short: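 Recombinant S. aureus gyrase (wild-type GyrA with His-tagged GyrB; 250 U per μg). SDS/proteinase K stop. Gel quantitation of linear cleavage product gave CC50, the mean of two or more assays.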

[4] = test system: DNA gyrase subunit A (Staphylococcus aureus), P20831 [S84L]; test: Activity at Staphylococcus aureus wild-type GyrA S84L mutant
Staphylococcus aureus [5] = test: Antimicrobial activity against Staphylococcus aureus CB190 by broth microdilution method; format: functional
Staphylococcus aureus [6] = test: Antimicrobial activity against Staphylococcus aureus CB811 harboring quinolone-resistant gyrA S84L mutant gene by broth microdilution method; format: functional
In short: (§1)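 CLSI broth microdilution MIC in cation-adjusted Mueller-Hinton (MHII) broth supplemented with 0.002% (vol/vol) polysorbate 80, included to limit compound loss to plastic surfaces.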

Staphylococcus aureus [7] = test: Antimicrobial activity against Staphylococcus aureus CB808 harboring quinolone-resistant parC S80F mutant gene by broth microdilution method; format: functional; in short: as §1
Staphylococcus aureus [8] = test: Antimicrobial activity against Staphylococcus aureus CB814 harboring fluoroquinolone-resistant gyrA S84L and parC S80F mutant genes by broth microdilution method; format: functional; in short: as §1
Staphylococcus aureus [9] = test: Antimicrobial activity against Staphylococcus aureus CB370 harboring rifampin-resistant rpoB H481Y mutant gene by broth microdilution method; format: functional; in short: as §1
Staphylococcus aureus [10] = test: Antimicrobial activity against Staphylococcus aureus CB812 harboring rpo B H481Y and gyrA S84L mutant genes by broth microdilution method; format: functional; in short: as §1
Staphylococcus aureus [11] = test: Antimicrobial activity against Staphylococcus aureus CB809 harboring rpoB H481Y and parC S80F mutant genes by broth microdilution method
Staphylococcus aureus [12] = test: Antimicrobial activity against Staphylococcus aureus CB815 harboring rpoB H481Y, gyrA S84L and parC S80F mutant genes by broth microdilution method

With `Cc1c(N2CC[C@@H](N)C2)c(F)cn2c(=O)c(C(=O)O)cc(C3CC3)c12` the CC50 (Staphylococcus aureus [1]) was 60 nM, the CC50 (Staphylococcus aureus [2]) was 1100 nM and the CC50 (Staphylococcus aureus [3]) was 90 nM. The CC50 [4] was 900 nM, the MIC (Staphylococcus aureus [5]) was 0.015 µg/mL (≈ 0.0434 µM) and the MIC (Staphylococcus aureus [6]) was 0.03 µg/mL (≈ 0.0869 µM). It also gave an MIC (Staphylococcus aureus [7]) of 0.03 µg/mL (≈ 0.0869 µM), an MIC (Staphylococcus aureus [8]) of 0.5 µg/mL (≈ 1.45 µM) and an MIC (Staphylococcus aureus [9]) of 0.015 µg/mL (≈ 0.0434 µM). For the same molecule, the MIC (Staphylococcus aureus [10]) was 0.03 µg/mL (≈ 0.0869 µM), the MIC (Staphylococcus aureus [11]) was 0.03 µg/mL (≈ 0.0869 µM) and the MIC (Staphylococcus aureus [12]) was 0.25 µg/mL (≈ 0.724 µM).
